IDH1 R132H inh – inhibitors of human IDH1 R132H; O75874; IDH1 R132H reductase, diaphorase/resazurin fluorescence, 60 min; inhibition, % at 10 µM; 70,000 tested, 0.18% active; in the data active means inhibition above about 34%; inconclusive means no clear call, values can overlap the other calls; inactive means below about 11%;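 further: 0% = DMSO and 100% = no enzyme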
GASC1 inh – blocks human GASC-1 (KDM4C) demethylase activity. inhibition, % at 12.5 µM. 96,000 tested, 0.15% active. GST-KDM4C 2-372, H3K9me3 peptide, LANCE TR-FRET;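 active means mean replicate inhibition above about 25%, with at least 55% of replicates also reaching it, limit read from the data, passing the limit was not always enough; inconclusive means only one of those two conditions met; inactive means neither condition met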
Target sequence (Q9H3R0 2-372 limits assumed): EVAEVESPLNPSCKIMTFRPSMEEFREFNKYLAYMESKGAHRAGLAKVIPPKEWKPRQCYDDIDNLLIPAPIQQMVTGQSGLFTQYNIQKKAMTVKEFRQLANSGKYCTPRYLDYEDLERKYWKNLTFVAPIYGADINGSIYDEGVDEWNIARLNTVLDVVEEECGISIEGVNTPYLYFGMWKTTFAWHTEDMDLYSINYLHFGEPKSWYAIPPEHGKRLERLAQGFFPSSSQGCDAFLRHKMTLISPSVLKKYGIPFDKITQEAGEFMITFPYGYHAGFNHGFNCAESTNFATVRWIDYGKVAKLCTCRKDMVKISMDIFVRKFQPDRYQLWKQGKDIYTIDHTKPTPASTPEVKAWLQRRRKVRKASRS
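Test system: N-terminal GST-fused human GASC-1 (KDM4C) fragment, residues 2-372; quantity: GASC-1 enzyme at 10 nM final in reaction; dosing: single dose; schedule: 30 min demethylation and 1 h detection at room temperature; signal: LANCE TR-FRET, excitation 340 nm, emissions 618 and 671 nm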
T cruzi growth-1 – inhibitors of T. cruzi proliferation | T. cruzi beta-gal in NIH3T3, GalScreen luminescence, 90 h | inhibition, % at 8.34 µM | 77,000 tested, 5.9% active | AID 624255;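 active means mean inhibition above about 93%, with at least 55% of replicates each passing it, limit read from the data, passing the limit was not always enough; inconclusive means only one of those two conditions holds; inactive means neither condition holds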
Pf Dd2 inh – inhibitors of Plasmodium falciparum Dd2 growth | P. falciparum Dd2 growth, SYBR Green, 72 h; hits give low values | activity change, % at 10 µM | 94,000 tested, 2.3% active | AID 1159554; in the data active means activity change below about -80%; inconclusive means no clear call, values can overlap the other calls
T cruzi growth-2 – Trypanosoma cruzi proliferation inhibition; 5,600 tested, 72% active; shares compounds with T cruzi growth-1; inhibition, % at 8.35 µM; T. cruzi beta-gal in NIH3T3, GalScreen luminescence, 90 h;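 active means mean replicate inhibition above about 95% and at least 55% of replicates individually reaching it, limit read from the data; inconclusive means only one of the two criteria is met; inactive means neither criterion is met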
T cruzi growth-3 – blocks T. cruzi growth in NIH3T3 host cells; shares compounds with T cruzi growth-1; T. cruzi beta-gal in NIH3T3, GalScreen luminescence, 90 h; inhibition, % at 2.09 µM; 5,600 tested, 21% active; AID 651740;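 active means mean inhibition above about 95%, with at least 55% of replicates also reaching it, limit read from the data; inconclusive means meets just one of the two conditions; inactive means meets neither condition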;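 further: plate controls were neutral control median for no effect and positive control median for full effect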
NIH3T3 tox – kills mouse NIH/3T3 fibroblasts; shares compounds with T cruzi growth-1; NIH/3T3 viability, CellTiter-Glo ATP luminescence, 90 h; cytotoxicity (signal decrease), % at 8.35 µM; 5,600 tested, 14% active;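 active means mean signal decrease across replicates above about 35% based on untreated-well scatter, with enough replicates individually passing, limit read from the data; inconclusive means no rule stated though some were filed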;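 further: 0% = median of neutral control wells and 100% = median of positive control wells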
3T3 cytotox 2 – kills mouse NIH/3T3 fibroblasts. shares compounds with T cruzi growth-1. NIH/3T3 viability, CellTiter-Glo ATP luminescence, 90 h. inhibition, % at 24.9 µM. 5,600 tested, 56% active;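 active means mean loss of cell viability signal at or above a set limit, and enough replicates individually reaching it; inconclusive means meets only the mean limit or only the replicate share; inactive means meets neither condition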;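 further: 0% = median of neutral control wells and 100% = median of positive control wells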
An asterisk follows results filed as active; ? = inconclusive; . = not tested or not shown. An excerpt weighted towards active compounds, which were near 5.8% of everything screened.

SMILES	IDH1 R132H inh	GASC1 inh	T cruzi growth-1	Pf Dd2 inh	T cruzi growth-2	T cruzi growth-3	NIH3T3 tox	3T3 cytotox 2
C/C=C/c1ccc2c(c1)O[C@H](CN(C)Cc1cncnc1)[C@@H](C)CN([C@H](C)CO)S2(=O)=O	0	0	.	14	.	.	.	.
CCC(Sc1nc(C)cc(C)n1)C(=O)Nc1ccc(-c2nc3ccc(C)cc3s2)cc1 (configuration not stated)	0	.	.	.	.	.	.	.
CCCC#Cc1cnc2c(c1)C(=O)N([C@@H](C)CO)C[C@@H](C)[C@@H](CN(C)S(=O)(=O)c1cccc(OC)c1)O2	.	-1	88	18	.	.	.	.
CO[C@@H]1CN(C)C(=O)c2ccc(NC(=O)C3CC3)cc2OC[C@H](C)N(C(=O)c2cccnc2)C[C@H]1C	0	2	42	34	.	.	.	.
C[C@@H]1CN([C@@H](C)CO)C(=O)Cc2cc(N(C)C)ccc2O[C@H]1CN(C)Cc1ccc(Oc2ccccc2)cc1	0	7	111*	5	91	115*	7	106*
C[C@@H]1CCCCO[C@H](CN(C)S(=O)(=O)c2ccc(Cl)cc2)[C@@H](C)CN([C@H](C)CO)C(=O)c2cc(NC(=O)NC3CCCCC3)ccc2O1	4	0	27	.	.	.	.	.
CO[C@@H]1CN(C)C(=O)c2cc(NC(=O)c3nc4ccccc4s3)ccc2OC[C@H](C)N(Cc2ccncc2)C[C@@H]1C	0	0	99*	.	90	44	-15	61*
C[C@@H]1O[C@@H](O[C@H]2[C@@H]3C=CO[C@@H](O[C@@H]4O[C@H](CO)[C@@H](O)[C@H](O)[C@H]4O)[C@@H]3[C@@]3(CO)O[C@@H]23)[C@H](OC(=O)/C=C/c2ccccc2)[C@H](OC(=O)/C=C/c2ccccc2)[C@H]1O	0	.	.	.	.	.	.	.
CCc1ccc(C(Nc2cc(C)ccn2)c2ccc3cccnc3c2O)cc1 (configuration not stated)	0	.	.	.	.	.	.	.
Cc1ccccc1-c1ccc([C@H]2[C@H](CO)N3CCCCN(C(=O)CN4CCOCC4)C[C@@H]23)cc1	.	-1	102*	-4	87	70	14	23
COc1ccc([N+](=O)[O-])cc1NC(=O)CN(C)S(=O)(=O)c1ccc(Br)cc1	0	.	.	.	.	.	.	.
Cc1ccc(S(=O)(=O)N2C[C@H](O)COC[C@@H]3O[C@H](CC(=O)N[C@@H]4CCN(Cc5ccccc5)C4)CC[C@H]32)cc1	.	1	68	-19	.	.	.	.
C[C@H](CO)N1C[C@H](C)[C@@H](CN(C)C(=O)C2CCCCC2)Oc2cc(C3=CCCCC3)ccc2S1(=O)=O	.	-2	113*	-26	110*	48	5	105*
O=C(Nc1cccc(F)c1)N[C@@H]1CC[C@H](CCNS(=O)(=O)c2cccc(Cl)c2)O[C@@H]1CO	-1	0	153*	-20	18	8	-1	1
COc1ccc2c3c([nH]c2c1)[C@H](CO)N(Cc1ccccc1F)CC31CN(C)C1	.	0	.	-53	.	.	.	.
COc1ccc(CN(C)C[C@@H]2OCCCC[C@H](C)Oc3ccc(NC(=O)Nc4cccc5ccccc45)cc3C(=O)N([C@@H](C)CO)C[C@@H]2C)cc1	-6	-1	?	?	103*	96*	25	103*
COc1cc(NC(=O)COc2ccccc2Cl)ccc1NC(=O)c1cc2ccccc2o1	1	.	.	.	.	.	.	.
COc1cccc(C#Cc2ccc3c(c2)O[C@H](CN(C)C(C)=O)[C@@H](C)CN([C@H](C)CO)S3(=O)=O)c1	0	-1	?	-71	105*	38	10	35*
C[C@@H]1CCCCO[C@H](CN(C)S(=O)(=O)c2ccc(Cl)cc2)[C@H](C)CN([C@@H](C)CO)C(=O)c2cc(NC(=O)Nc3ccc(C(F)(F)F)cc3)ccc2O1	3	6	86	-57	.	.	.	.
C[C@H]1CN([C@@H](C)CO)S(=O)(=O)c2ccc(C#CCN(C)C)cc2O[C@@H]1CN(C)Cc1ccccn1	0	1	101*	-51	97*	99*	4	12
OC[C@H]1Nc2ccc(-c3cccc(F)c3)cc2[C@H]2[C@@H]1CCN2Cc1ccncc1	.	5	106*	-47	104*	74	21	92*
CC(C)C#Cc1ccc2c(c1)O[C@@H](CN(C)C(=O)c1cccc(F)c1)[C@@H](C)CN([C@@H](C)CO)S2(=O)=O	0	0	95	-72	.	.	.	.
Cc1cc(S(=O)(=O)NC2CCCCC2)ccc1OCC(=O)O	0	.	.	.	.	.	.	.
CC(C)(C)[S@](=O)N1Cc2cc(C(=O)NCc3ccncc3)nc(-c3cccc(-c4cccc(C#N)c4)c3)c2[C@@H]1CCO	0	-1	72	-66	.	.	.	.
CCn1c(SCC(=O)Nc2ccccc2F)nnc1-c1cccc(N)c1	0	.	.	.	.	.	.	.
SMILES	IDH1 R132H inh	GASC1 inh	T cruzi growth-1	Pf Dd2 inh	T cruzi growth-2	T cruzi growth-3	NIH3T3 tox	3T3 cytotox 2
Cc1c(NC(=O)COc2ccc(Br)cc2)cccc1-c1nc2cc(Cl)ccc2o1	0	.	.	.	.	.	.	.
CCC(=O)N1CC[C@H]2[C@H](CO)Nc3ccc(-c4ccccc4)cc3[C@H]21	.	-2	33	4	.	.	.	.
C[C@H](CO)N1C[C@H](C)[C@H](CN(C)S(=O)(=O)c2ccccc2F)Oc2ncc(C#Cc3ccccc3F)cc2C1=O	0	-3	?	-34	106*	69	26	58*
O=C(CN1CCOCC1)N1CCCCN2[C@H](CO)[C@H](c3ccc(C#Cc4ccccc4F)cc3)[C@@H]2C1	.	1	106*	6	101*	58	45*	76*
C[C@@H]1CN([C@H](C)CO)S(=O)(=O)c2ccc(C#Cc3ccncc3)cc2O[C@@H]1CN(C)C(=O)Nc1ccc2c(c1)OCO2	.	4	25	-52	.	.	.	.
COC(=O)c1ccccc1NC(=O)CSc1nc2c(cc1C#N)CCCCC2	0	.	.	.	.	.	.	.
CCc1nc(SCC(=O)OC)c2c3c(sc2n1)CCCC3	0	.	.	.	.	.	.	.
C[C@@H]1CN([C@@H](C)CO)S(=O)(=O)c2ccc(C#CCN(C)C)cc2O[C@H]1CN(C)Cc1cccnc1	0	1	98*	-32	108*	103*	14	43*
CC(C)NC(=O)Nc1cccc2c1O[C@H](CN(C)Cc1ccc(Oc3ccccc3)cc1)[C@@H](C)CN([C@@H](C)CO)C2=O	1	-1	?	-64	100*	83	-15	104*
C[C@@H]1CN([C@H](C)CO)C(=O)c2cccc(NC(=O)Nc3cccc4ccccc34)c2O[C@H]1CN(C)C(=O)Nc1ccc(F)cc1	-1	0	99*	-53	103*	60	5	21
CCCC#Cc1ccc([C@@H]2[C@@H](CO)N3CCCCN(S(=O)(=O)CC)C[C@@H]23)cc1	.	-2	102*	14	50	10	30	35*

Screening data deposited in PubChem by Broad Institute.
